Results published in ChEMBL document CHEMBL4396897, “Potent 5-Cyano-6-phenyl-pyrimidin-Based Derivatives Targeting DCN1-UBE2M Interaction” (J Med Chem, 2019).
The source made the active and inactive calls.

Legend:
[1] = target: T1, NEDD8-activating enzyme E1 catalytic subunit (Homo sapiens) (UniProt Q8TBC4); assay: Inhibition of NEDD8-activating enzyme E1C (unknown origin) assessed as effect on NEDD8/UBE2M complex formation at 10 to 20 uM pre-incubated for 10 mins followed by Mg-ATP addition after 60 mins by SDS-PAGE analysis
T1 sequence (whole entry): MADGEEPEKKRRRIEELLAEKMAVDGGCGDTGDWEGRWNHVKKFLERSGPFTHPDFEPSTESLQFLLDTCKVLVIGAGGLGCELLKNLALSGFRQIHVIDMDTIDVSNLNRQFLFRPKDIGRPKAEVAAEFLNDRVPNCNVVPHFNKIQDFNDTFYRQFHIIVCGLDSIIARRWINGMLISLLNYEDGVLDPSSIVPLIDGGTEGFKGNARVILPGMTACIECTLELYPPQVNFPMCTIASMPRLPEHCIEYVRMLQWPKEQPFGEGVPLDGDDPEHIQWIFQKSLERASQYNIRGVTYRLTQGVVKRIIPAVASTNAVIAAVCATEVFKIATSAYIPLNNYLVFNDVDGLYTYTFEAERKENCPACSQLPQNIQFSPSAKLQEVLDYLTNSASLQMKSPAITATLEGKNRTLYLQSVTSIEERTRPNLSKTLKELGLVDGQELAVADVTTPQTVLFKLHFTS
Summary of the method: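 Cell-free NEDD8~UBE2M formation: NEDD8 E1 mixed with NEDD8, UBE2M and compound (10 and 20µM reference inhibitor, or 1, 10 and 100µM test compound) in reaction buffer, 10 min at room temperature. Started with Mg-ATP, incubated 60 min at 37°C, then 1mM DTT and non-reducing loading buffer added. Resolved on 12% SDS-PAGE.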

[2] = target: T2, DCN1-like protein 1/NEDD8-conjugating enzyme Ubc12 (Homo sapiens) (UniProt Q96GG9+P61081); assay: Inhibition of DCN1-UBE2M protein-protein interaction in human NCI-H1975 cells assessed as increase in NRF2 accumulation at 3 uM incubated for 24 hrs by Western blot analysis; format: cell-based
Summary of the method: (§1)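 H1975 and PC9 cells seeded at 1×10⁶ cells, incubated overnight, then treated 24h with compound (0, 0.3, 1, 10 and 20 μM in methods; 3 μM also listed in text). Lysates cleared at 12,000×g, 20 min, 4°C, protein by BCA, SDS–PAGE, nitrocellulose, primary antibodies overnight at 4°C, HRP secondary, ECL. Densitometry normalised to GAPDH; three experiments.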

[3] = target: T2, DCN1-like protein 1/NEDD8-conjugating enzyme Ubc12 (Homo sapiens); assay: Inhibition of DCN1-UBE2M protein-protein interaction in human NCI-H1975 cells assessed as increase in NQO1 accumulation at 3 uM incubated for 24 hrs by Western blot analysis; format: cell-based; summary of the method: as §1
[4] = target: T2, DCN1-like protein 1/NEDD8-conjugating enzyme Ubc12 (Homo sapiens); assay: Inhibition of DCN1-UBE2M protein-protein interaction in human NCI-H1975 cells assessed as increase in HO-1 accumulation at 3 uM incubated for 24 hrs by Western blot analysis; format: cell-based; summary of the method: as §1
[5] = target: T2, DCN1-like protein 1/NEDD8-conjugating enzyme Ubc12 (Homo sapiens); assay: Inhibition of DCN1-UBE2M protein-protein interaction in human PC9 cells assessed as increase in NRF2 accumulation at 3 uM incubated for 24 hrs by Western blot analysis; format: cell-based; summary of the method: as §1
[6] = target: T2, DCN1-like protein 1/NEDD8-conjugating enzyme Ubc12 (Homo sapiens); assay: Inhibition of DCN1-UBE2M protein-protein interaction in human PC9 cells assessed as increase in NQO1 accumulation at 3 uM incubated for 24 hrs by Western blot analysis; format: cell-based; summary of the method: as §1
[7] = target: T2, DCN1-like protein 1/NEDD8-conjugating enzyme Ubc12 (Homo sapiens); assay: Inhibition of DCN1-UBE2M protein-protein interaction in human PC9 cells assessed as increase in HO-1 accumulation at 3 uM incubated for 24 hrs by Western blot analysis; format: cell-based; summary of the method: as §1

Measured: inhibition

T2 sequence (P61081 whole entry, looked up): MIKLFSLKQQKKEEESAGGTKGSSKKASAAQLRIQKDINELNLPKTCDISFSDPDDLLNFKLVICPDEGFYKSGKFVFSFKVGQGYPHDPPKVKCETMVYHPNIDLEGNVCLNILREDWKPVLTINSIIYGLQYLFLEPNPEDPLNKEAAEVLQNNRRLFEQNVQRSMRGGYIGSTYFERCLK
T2 sequence (Q96GG9 whole entry, looked up): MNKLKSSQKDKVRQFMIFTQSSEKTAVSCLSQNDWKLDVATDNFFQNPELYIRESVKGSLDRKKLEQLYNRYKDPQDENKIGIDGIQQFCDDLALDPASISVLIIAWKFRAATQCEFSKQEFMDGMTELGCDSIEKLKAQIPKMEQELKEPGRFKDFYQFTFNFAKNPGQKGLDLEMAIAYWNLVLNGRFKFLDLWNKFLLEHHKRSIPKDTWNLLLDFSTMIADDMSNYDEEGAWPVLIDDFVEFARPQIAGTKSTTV

NS(=O)(=O)OC[C@@H]1C[C@@H](n2ccc3c(N[C@H]4CCc5ccccc54)ncnc32)C[C@@H]1O
active: all assays above
